Measurements published in ChEMBL document CHEMBL5661971 (Cancer Res, 2006).
The source made the active and inactive calls. No cut-off for these calls is given here.

What was measured:
[1] = Cytotoxicity against human PrEC cells assessed as decrease in cell growth incubated for 72 hrs by CellTiter-Glo based luminescence assay; type: toxicity
Outline: (§1)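 Cells treated over 1 nmol/L to 20 μmol/L in 0.1% DMSO for 72 h at 37°C, 5% CO₂. Viable cells read by CellTiter-Glo luminescence. EC50 derived from proliferation data.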

Melanocyte [2] = experiment: Inhibition of MEK in normal human Melanocyte cells assessed as decreased ERK phosphorylation at 2 micromol/L incubated for 60 mins by Western blotting analysis; type: cell-based; conditions: dose 2.0 µmol/L
[3] = Inhibition of MEK in human PrEC cells assessed as inhibition of ERK phosphorylation incubated for 60 mins by Western blotting analysis; type: cell-based; conditions: 1 h
Outline: (§2)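 Cells exposed for 60 min, then Western blot for phospho-ERK1/2 and total ERK1/2 with infrared imaging. […] DMSO control.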

[4] = Inhibition of MEK in human SK-MEL-2 cells expressing N-Ras2 Q61R mutant assessed as inhibition of ERK phosphorylation incubated for 60 mins by Western blotting analysis; type: cell-based; conditions: SK-MEL-2, 1 h; outline: as §2
WM35 = experiment: Inhibition of MEK in human WM35 cells assessed as decreased ERK phosphorylation at 2 micromol/L incubated for 60 mins by Western blotting analysis; type: cell-based; conditions: dose 2.0 µmol/L
[5] = Inhibition of MEK in human A375P cells expressing B-Raf V600E mutant assessed as inhibition of ERK phosphorylation incubated for 60 mins by Western blotting analysis; type: cell-based; conditions: 1 h; outline: as §2
SK-MEL-28 = experiment: Antiproliferative activity against human SK-MEL-28 cells expressing B-Raf V600E mutant assessed as decrease in cell growth incubated for 72 hrs by CellTiter-Glo based luminescence assay; type: functional; conditions: SK-MEL-28, 72 h; outline: as §1
WM-3434 = experiment: Inhibition of MEK in human WM-3434 cells assessed as decreased ERK phosphorylation at 2 micromol/L incubated for 60 mins by Western blotting analysis; type: cell-based; conditions: dose 2.0 µmol/L
[6] = Cytotoxicity against human HMEC cells assessed as decrease in cell growth incubated for 72 hrs by CellTiter-Glo based luminescence assay; type: toxicity; outline: as §1
[7] = Inhibition of MEK in human HMEC cells assessed as inhibition of ERK phosphorylation incubated for 60 mins by Western blotting analysis; type: cell-based; conditions: 1 h; outline: as §2
SK-MEL-2 = experiment: Antiproliferative activity against human SK-MEL-2 cells expressing N-Ras Q61R mutant assessed as decrease in cell growth incubated for 72 hrs by CellTiter-Glo based luminescence assay; type: functional; conditions: SK-MEL-2, 72 h; outline: as §1
HT-29 = experiment: Antiproliferative activity against human HT-29 cells expressing B-Raf V600E mutant assessed as decrease in cell growth incubated for 72 hrs by CellTiter-Glo based luminescence assay; type: functional; conditions: HT-29, 72 h; outline: as §1
[8] = Inhibition of MEK in human HT-1080 cells expressing N-Ras2 Q61K mutant assessed as inhibition of ERK phosphorylation incubated for 60 mins by Western blotting analysis; type: cell-based; conditions: HT-1080, 1 h; outline: as §2
[9] = Inhibition of MEK in human HT-29 cells expressing B-Raf V600E mutant assessed as inhibition of ERK phosphorylation incubated for 60 mins by Western blotting analysis; type: cell-based; conditions: HT-29, 1 h; outline: as §2
COLO 205 = experiment: Antiproliferative activity against human COLO 205 cells expressing B-Raf V600E mutant assessed as decrease in cell growth incubated for 72 hrs by CellTiter-Glo based luminescence assay; type: functional; conditions: COLO 205, 72 h; outline: as §1
[10] = Inhibition of MEK in human Malme-3M cells expressing B-Raf V600E mutant assessed as inhibition of ERK phosphorylation incubated for 60 mins by Western blotting analysis; type: cell-based; conditions: 1 h; outline: as §2
[11] = Inhibition of MEK in human SK-MEL-28 cells expressing B-Raf V600E mutant assessed as inhibition of ERK phosphorylation incubated for 60 mins by Western blotting analysis; type: cell-based; conditions: SK-MEL-28, 1 h; outline: as §2
Malme-3M = experiment: Antiproliferative activity against human Malme-3M cells expressing B-Raf V600E mutant assessed as decrease in cell growth incubated for 72 hrs by CellTiter-Glo based luminescence assay; type: functional; outline: as §1
[12] = Cytotoxicity against human HFF cells assessed as decrease in cell growth incubated for 72 hrs by CellTiter-Glo based luminescence assay; type: toxicity; outline: as §1
HT-1080 = experiment: Antiproliferative activity against human HT-1080 cells expressing N-Ras Q61K mutant assessed as decrease in cell growth incubated for 72 hrs by CellTiter-Glo based luminescence assay; type: functional; conditions: HT-1080, 72 h; outline: as §1
WM-NCI = experiment: Inhibition of MEK in human WM-NCI cells assessed as decreased ERK phosphorylation at 2 micromol/L incubated for 60 mins by Western blotting analysis; type: cell-based; conditions: dose 2.0 µmol/L
[13] = Antiproliferative activity against human A375P cells expressing B-Raf V600E mutant assessed as decrease in cell growth incubated for 72 hrs by CellTiter-Glo based luminescence assay; type: functional; outline: as §1
[14] = Inhibition of MEK in human COLO 205 cells expressing B-Raf V600E mutant assessed as inhibition of ERK phosphorylation incubated for 60 mins by Western blotting analysis; type: cell-based; conditions: COLO 205, 1 h; outline: as §2
[15] = Inhibition of MEK in human HCT-116 cells expressing K-Ras2 G13D mutant assessed as inhibition of ERK phosphorylation incubated for 60 mins by Western blotting analysis; type: cell-based; conditions: HCT-116, 1 h; outline: as §2
HCT-116 = experiment: Antiproliferative activity against human HCT-116 cells expressing K-Ras G13D mutant assessed as decrease in cell growth incubated for 72 hrs by CellTiter-Glo based luminescence assay; type: functional; conditions: HCT-116, 72 h; outline: as §1
[16] = Inhibition of MEK in human HFF cells assessed as inhibition of ERK phosphorylation incubated for 60 mins by Western blotting analysis; type: cell-based; conditions: 1 h; outline: as §2
A375P = experiment: Anti-tumor activity against human A375P cells xenografted in nude mouse assessed as decreased tumorigenesis at 50 mg/kg administered daily for 21 days and then observed an additional 14 days following cessation of treatment and measured after 55 days; type: functional, organism-based; conditions: time 21.0 day
Outline: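 Female nude mice, 8–12 weeks old, injected s.c. with 5×10^6 A375P cells in Matrigel. Treatment began 3 weeks later at tumor volume 150–250 mm³, groups of eight randomized. Daily i.p. dosing for 21 days in 2% N,N-dimethylacetamide/2% Cremophor EL/96% acidified water (pH ~4–5), vehicle controls. Caliper tumor volume twice weekly for 55 days; mean ±SE.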

[17] = biological target: RAF proto-oncogene serine/threonine-protein kinase (Homo sapiens, UniProt P04049); experiment: Inhibition of c-Raf (unknown origin) assessed as apparent inhibition constant; conditions: read-out: Ki(app)
Sequence of RAF proto-oncogene serine/threonine-protein kinase (P04049 whole entry): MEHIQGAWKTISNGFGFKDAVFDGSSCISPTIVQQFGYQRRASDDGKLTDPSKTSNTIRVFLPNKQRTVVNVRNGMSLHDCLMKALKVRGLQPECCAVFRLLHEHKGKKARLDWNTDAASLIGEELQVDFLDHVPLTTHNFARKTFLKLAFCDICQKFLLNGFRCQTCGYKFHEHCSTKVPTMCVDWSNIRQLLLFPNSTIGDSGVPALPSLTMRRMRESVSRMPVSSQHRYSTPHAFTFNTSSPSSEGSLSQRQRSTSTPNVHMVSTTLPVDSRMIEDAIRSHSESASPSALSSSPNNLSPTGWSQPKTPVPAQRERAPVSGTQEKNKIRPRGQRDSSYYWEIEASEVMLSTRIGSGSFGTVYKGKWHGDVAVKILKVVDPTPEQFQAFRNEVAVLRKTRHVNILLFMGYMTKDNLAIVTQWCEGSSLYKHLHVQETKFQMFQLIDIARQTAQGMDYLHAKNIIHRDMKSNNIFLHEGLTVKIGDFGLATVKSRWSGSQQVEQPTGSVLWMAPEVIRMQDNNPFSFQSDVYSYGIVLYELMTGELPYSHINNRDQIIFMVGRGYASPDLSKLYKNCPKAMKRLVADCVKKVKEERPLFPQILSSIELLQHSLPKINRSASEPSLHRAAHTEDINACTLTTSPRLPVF

[18] = In vivo inhibition of ERK phosphorylation in human A375P cells xenografted in nude mouse at 50 mg/kg administered daily for 21 days and then observed an additional 14 days following cessation of treatment relative to control; type: functional; conditions: 504 h, time 21 day
Melanocyte [19] = experiment: Induction of cell cycle arrest in normal human Melanocyte cells assessed as accumulation of cells at G1 phase at 10 uM incubated for 24 hrs by flow cytometry analysis; type: toxicity, cell-based
Outline: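 Normal human melanocytes exposed to 1 and 10 μmol/L for 24 h. Cell cycle distribution measured by flow cytometry on a FACScan.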

[20] = Toxicity in nude mouse xenografted with human A375P cells assessed as body weight change at 50 mg/kg administered daily for 21 days and then observed an additional 14 days following cessation of treatment; type: organism-based; conditions: in vivo, 504 h, time 21 day
[21] = Inhibition of BRAF V599E mutant (unknown origin) assessed as apparent inhibition constant incubated for 25 mins in presence of gamma-[33P]ATP; set-up: species or system Homo sapiens; conditions: read-out: Ki(app)

EC50 (SK-MEL-28) [µM]	EC50 (SK-MEL-2) [µM]	EC50 (HT-29) [µM]	EC50 (COLO 205) [µM]	EC50 (HT-1080) [µM]	EC50 (HCT-116) [µM]	SMILES	EC50 at 72 h [1] [µM]	EC50 at 72 h [6] [µM]	EC50 (Malme-3M) [µM]	EC50 at 72 h [12] [µM]	EC50 [13] [µM]	also measured
0.22	0.36	0.36	0.23	1.6	2.2	O=C(NOCC1CC1)c1ccc(F)c(F)c1Nc1ccc(I)cc1Cl [CI-1040]	0.49	0.58	0.44	4.9	0.24	inhibition (Melanocyte [2]): Active; EC50 [3]: 0.039 µM; EC50 [4]: 0.29 µM; inhibition (WM35): Active; EC50 [5]: 0.21 µM; inhibition (WM-3434): Active; EC50 [7]: 0.011 µM; EC50 [8]: 0.066 µM; EC50 [9]: 0.088 µM; EC50 [10]: 0.52 µM; EC50 [11]: 0.086 µM; inhibition (WM-NCI): Active; EC50 [14]: 0.047 µM; EC50 [15]: 0.061 µM; EC50 [16]: 4.8 µM
0.12	0.55	0.87	0.1	13	4.6	CN(C)CCOc1ccc(-c2nc(-c3ccncc3)c(-c3ccc4c(c3)CC/C4=N\O)[nH]2)cc1 [SB590885]	> 13	9.2	0.15	> 12	0.37	Activity (A375P): Active; Ki [17]: 0.00172 µM; inhibition in vivo at 50 mg/kg [18]: ~50%; Activity (Melanocyte [19]): Toxic; Activity [20]: Toxic
–	–	–	–	–	–	CNC(=O)c1cc(Oc2ccc(NC(=O)Nc3ccc(Cl)c(C(F)(F)F)c3)cc2)ccn1 [SORAFENIB]	–	–	–	–	–	Ki [21]: 0.038 µM
